Measured values from the RNAGym collection of RNA variant scans (doi:10.1038/s41586-018-0170-7).

B1: tRNA (parent)
chain: GUUCCGUUGGCGUAAUGGUAACGCGUCUCCCUCCUAAGGAGAAGACUGCGGGUUCGAGUCCCGUACGGAACG

Variants of: B1
Test: yeast fitness, log relative to wild type (ln ratio); higher = fitter; tRNA-Arg(CCU), competitive growth, 37 C, 1 M NaCl
Method in brief: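 Variants were counted by 125 bp paired-end Illumina sequencing after pools of a combinatorial tRNA-Arg(CCU) library, held on a HIS3 centromeric plasmid in BY4742 lacking the chromosomal gene, grew ~6.5 generations (~26.5 h) in SC-HIS 1M NaCl at 37 °C. Each genotype's fitness is the natural log of its generations relative to the wild type's. Generations were OD-scaled log2 output/input frequencies, inverse-variance weighted over replicates.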

| Variant | yeast fitness (ln) |
| --- | --- |
| G1A U2G A43C C66U C71U | -0.257 |
| U2C G6A C27U A43C C46U A70U | -0.0327 |
| A43C C66U A69G | -0.174 |
| U2G G6A C46U C66U A69G C71U | -0.155 |
| U2C G6A C27U A43C C66U A69G C71U | -0.35 |
| A43C C46U C66U A69G A70U C71U | -0.356 |
| G1A U2G G6U A43C A69G A70U | -0.456 |
| G1A U2C G6U A43C C46U C66A A69G A70G C71U | -0.0061 |
| G1A G6U C27U | -0.16 |
| U2C C27U A70G C71U | -0.0321 |
| U2C C27U A43C A70G | -0.0248 |
| U2C C27U A43C A70U | -0.152 |
| U2G G6U A43C A69G A70U C71U | -0.433 |
| G1A U2C G6U C27U A43C C66U A69G A70G C71U | -0.117 |
| G1A G6A C27U A43C C46U C66U C71U | -0.166 |
| G1A U2C G6A C46U C66U C71U | -0.0596 |
| U2C G6A C27U A43C A69G A70U C71U | -0.384 |
| G1A U2C G6A A70G C71U | -0.0357 |
| U2G G6A C46U A70U | 0.00257 |
| U2G G6A C27U C46U A70U C71U | -0.143 |
| G6U C46U C66U | -0.0169 |
| U2C G6U C27U C66A A70G C71U | -0.0263 |
| G1A U2C G6A C27U A43C C46U A70U | -0.125 |
| G1A G6U A43C A69G A70U C71U | -0.524 |

| Variant | yeast fitness (ln) |
| --- | --- |
| G1A U2G C27U A69G A70U C71U | -0.386 |
| G1A U2G C27U C46U C66A A69G A70U C71U | -0.476 |
| G1A G6U C27U A43C C46U C66A A70U C71U | -0.325 |
| G6A C27U A43C C46U C66U C71U | -0.464 |
| U2G C46U A69G A70G C71U | -0.184 |
| U2G G6U C66U A69G C71U | -0.239 |
| U2G A43C C66U A70G | -0.156 |
| C27U C46U C66A A69G A70U C71U | -0.396 |
| C27U C66A A70U C71U | -0.182 |
| G1A A43C C66A A69G A70G C71U | -0.249 |
| U2G C27U A43C A69G A70U C71U | -0.364 |
| G1A U2G G6U A43C C46U C66U A70G | -0.344 |
| G6U C27U C66A | -0.0293 |
| G1A U2C G6U C27U C46U C66A A70G C71U | -0.0279 |
| U2C G6U C27U C46U C66U A70U C71U | -0.335 |
| G1A U2C C66U C71U | -0.189 |
| G1A U2G G6A C27U A43C C66U | -0.348 |
| G6U C27U C46U C66A A69G A70U C71U | -0.328 |
| G1A U2C G6U C66A A69G A70U | 0.0124 |
| U2C C27U A43C C66U A69G C71U | -0.388 |
| G1A C27U A43C C66U A69G A70G C71U | -0.371 |
| U2C C66U A69G C71U | -0.311 |
| U2C G6A C46U C66U A70G | -0.00418 |
| G6A C66U A70U C71U | -0.462 |

| Variant | yeast fitness (ln) |
| --- | --- |
| G1A U2C G6U C27U C46U C71U | -0.0687 |
| U2G C27U A43C C46U C66A A69G A70G | -0.21 |
| U2G G6U C27U A43C C66U A70U | -0.219 |
| U2C G6A C46U C71U | -0.0887 |
| U2G G6A C27U A70U | -0.283 |
| G1A G6U C46U C66U A69G A70U C71U | -0.441 |
| G1A G6U A43C C66A A70G C71U | -0.517 |
| G1A G6U C27U C46U | -0.207 |
| G1A U2G G6A A43C C46U A70G | -0.163 |
| G1A U2G G6A C27U A43C C46U C66U C71U | -0.29 |
| G1A C27U C46U C66A A69G C71U | -0.168 |
| G1A U2G G6A C27U C66U A70G | -0.349 |
| U2C G6U C27U A43C C66A | -0.104 |
| U2C A43C C66A A69G A70U C71U | -0.368 |
| U2G A69G A70U | -0.00206 |
| G1A U2G G6A A43C C66A A70U | -0.216 |
| G6U A43C C46U C66A C71U | -0.0527 |
| U2G G6U A43C C46U C66A A70U | -0.00113 |
| G1A G6A C27U C46U A70G C71U | -0.366 |
| U2C G6U A43C C46U C66A A69G A70U | -0.162 |
| G1A U2G G6U C27U A43C C46U C66U A69G C71U | -0.4 |
| G1A G6A C27U C46U A69G A70U | -0.24 |
| A43C C46U A69G C71U | -0.0511 |
| G1A U2G G6A C27U A70U | -0.24 |

| Variant | yeast fitness (ln) |
| --- | --- |
| U2C G6U C27U A43C C46U C66A | 0.00284 |
| U2C G6U C27U A43C C46U C66U | -0.0875 |
| U2G G6U C46U C66A A70U | 0.00118 |
| G6U C27U A43C C46U C66A A70G C71U | -0.211 |
| U2G G6U C66A A69G A70U C71U | -0.726 |
| G1A G6A C27U C46U C66A A70G C71U | -0.269 |
| G1A C27U A43C C46U C66U C71U | -0.219 |
| U2G C27U A43C C46U C66A A70U C71U | -0.262 |
| A69G A70U C71U | -0.162 |
| U2G C66A A70G C71U | -0.168 |
| G1A U2C G6U C27U A43C C46U C66A A70U | -0.0771 |
| U2G C46U C66U A70G | -0.11 |
| U2C A43C A69G A70U C71U | -0.32 |
| U2C C27U C46U C66U A69G A70G C71U | -0.281 |
| U2G G6A A43C C46U C66U | -0.147 |
| G6A C27U A43C C46U C66U A69G A70U | -0.306 |
| G1A U2G G6A C27U C46U C66U A69G A70G | -0.272 |
| U2G G6A C46U C66A | -0.093 |
| G1A U2G G6U C27U A69G A70G | -0.376 |
| G1A U2G G6U C27U A43C C46U A69G C71U | -0.39 |
| U2G G6U A43C A69G A70G C71U | -0.28 |
| U2G C27U C46U C66U A70G C71U | -0.175 |
| G1A U2G C66U A70G C71U | -0.187 |
| G1A U2G C27U C46U C66A A70G | -0.195 |

| Variant | yeast fitness (ln) |
| --- | --- |
| U2G C27U C46U C66U A69G A70U | -0.392 |
| U2G A43C A70U C71U | -0.0697 |
| G6U A43C A69G A70G C71U | -0.327 |
| U2G A43C C46U A69G A70U C71U | -0.509 |
| U2C G6A C27U C46U A70G | -0.0764 |
| G6A A69G A70G | -0.0849 |
| G1A G6A | -0.0503 |
| G6A C27U A43C C66U A70U C71U | -0.441 |
| G1A U2C C27U A70G C71U | -0.0348 |
| G6U C66U C71U | -0.639 |
| G1A U2C C27U A70U C71U | -0.288 |
| U2G C27U C46U A69G A70U | -0.0139 |
| U2C G6U A43C C46U A70G C71U | -0.278 |
| U2G G6A C27U A43C C66A A70U | -0.176 |
| G1A U2G C46U A69G C71U | -0.0958 |
| G1A U2G G6U A70U C71U | -0.22 |
| U2C G6U C27U A43C C66U A69G A70G C71U | -0.347 |
| G1A U2G G6U C27U C46U A70U | -0.217 |
| U2C G6U C27U A43C A69G A70G | -0.242 |
| U2G C27U A43C C46U C66A A69G A70U C71U | -0.498 |
| U2G G6U C27U A43C A70G C71U | -0.329 |
| G6U C66A A70U C71U | -0.412 |
| G6A A69G C71U | -0.134 |
| U2C G6A A69G A70U C71U | -0.174 |

| Variant | yeast fitness (ln) |
| --- | --- |
| U2C G6A C27U A43C A69G A70G C71U | -0.256 |
| G1A U2C G6A C66U A69G C71U | -0.31 |
| G1A G6U A43C C46U A69G A70U | -0.272 |
| U2C C27U C66A C71U | -0.146 |
| G6A C27U C66A | -0.192 |
| G6U A43C C46U C66A A69G A70U | -0.113 |
| G1A U2C G6U A43C C66U A69G A70G C71U | -0.344 |
| A43C C46U C66U A70U | -0.0743 |
| G1A G6A C27U A43C C46U C66U A69G A70G | -0.309 |
| G1A U2G C27U A43C C46U C66A A69G A70G C71U | -0.269 |
| G6A C46U A70U C71U | -0.15 |
| C46U A69G A70G | -0.0172 |
| U2C G6U C27U C46U C66U | -0.183 |
| G1A U2G G6A A70U | -0.0829 |
| U2G G6U C27U C46U A69G A70G C71U | -0.268 |
| G6U C27U C66A A69G A70U C71U | -0.378 |
| G1A G6U C27U C46U C66U C71U | -0.297 |
| A43C A69G C71U | -0.138 |
| U2C A43C C66U | -0.0874 |
| G1A C27U A69G C71U | -0.0706 |
| G1A U2C G6U C27U C46U | -0.0885 |
| G1A C27U A43C C66A A69G A70G C71U | -0.427 |
| G1A G6U A43C C46U C66A A69G A70G | -0.258 |
| G1A U2G C27U C71U | -0.108 |

| Variant | yeast fitness (ln) |
| --- | --- |
| U2C A43C C46U A69G A70G | -0.0147 |
| G1A G6A C27U A69G A70U C71U | -0.504 |
| U2C G6U A43C C46U C66U A69G A70G C71U | -0.169 |
| G1A U2C C27U A70G | -0.0624 |
| U2G A43C C46U A69G A70G | -0.174 |
| U2G A43C C66A A70U | -0.0996 |
| U2G G6A C27U C46U C66U A69G | -0.215 |
| U2G G6A C46U A69G A70U | -0.21 |
| G1A G6U C27U C46U C66A | -0.32 |
| G1A U2C C27U A43C C46U C66A A70U C71U | -0.27 |
| G1A U2G G6U C27U A43C C46U A69G A70U | -0.463 |
| G6U C46U C66A A70U C71U | -0.394 |
| U2G C27U C46U A69G A70G C71U | -0.169 |
| C46U A70U C71U | -0.129 |
| G1A G6A A43C C46U C66A C71U | -0.26 |
| U2C G6U C27U A70G | -0.185 |
| U2G G6A C46U C66U A70G C71U | -0.35 |
| G1A G6A C27U A43C C46U C66U A69G A70U C71U | -0.477 |
| U2G C27U A43C C46U A69G A70G C71U | -0.132 |
| U2C G6U A43C | -0.0574 |
| C27U C46U C66U A69G A70U C71U | -0.485 |
| U2C G6U C27U A43C C46U C66U A70U C71U | -0.317 |
| G1A U2C G6A A43C A70U C71U | -0.088 |
